Key:
OVCAR-4 = experiment: Anticancer activity against human OVCAR-4 cells assessed as cell growth inhibition measured after 72 hrs by DAPI staining based analysis; assay type: functional
SNU-449 = experiment: Anticancer activity against human SNU-449 cells assessed as cell growth inhibition measured after 72 hrs by DAPI staining based analysis; assay type: functional
NCI-H1299 = experiment: Anticancer activity against human NCI-H1299 cells assessed as cell doubling measured for 72 hrs by DAPI staining based analysis; assay type: functional
G-402 [1] = experiment: Anticancer activity against human G-402 cells assessed as cell doubling measured for 72 hrs by DAPI staining based analysis; assay type: functional
EFM-19 = experiment: Anticancer activity against human EFM-19 cells assessed as cell doubling measured for 72 hrs by DAPI staining based analysis; assay type: functional
[2] = target: Centromere-associated protein E (Homo sapiens, UniProt Q02224); experiment: Uncompetitive binding affinity to microtubule-stimulated ATPase activity of C-terminal 6-his-tagged CENP-E (2 to 340 residues)(unknown origin) expressed in Escherichia coli BL21(DE3) assessed as apparent inhibition constant; details: read-out: Ki(app)
How it was run: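 CENP-E motor domain (residues 2–340, C-terminal 6-his, from E. coli BL21(DE3)) run in MT-stimulated ATPase with 500 μM ATP, 5 μM paclitaxel-stabilized MT, 1 nM enzyme in PEM25 buffer, pH 6.8. Apparent Ki taken from the concentration-response curves with explicit correction for enzyme concentration.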

[3] = Anticancer activity against human C4-1 cells assessed as cell growth inhibition measured after 72 hrs by DAPI staining based analysis; assay type: functional
How it was run: (§1)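 Cells were seeded, and DNA content at 24 h after seeding (T0) was read by imaging of fixed, DAPI-stained cells. Cells were then exposed to a range of drug concentrations for a further 72 h (T72) and DNA content was read again. T72 values were normalized to T0, and GI50 was taken from curve fits as the concentration giving 50% growth inhibition relative to T0 and Ymax.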

NCI-H596 = experiment: Anticancer activity against human NCI-H596 cells assessed as cell growth inhibition measured after 72 hrs by DAPI staining based analysis; assay type: functional
HuP-T4 = experiment: Anticancer activity against human HuP-T4 cells assessed as cell doubling measured for 72 hrs by DAPI staining based analysis; assay type: functional
SF-295 = experiment: Anticancer activity against human SF-295 cells assessed as cell doubling measured for 72 hrs by DAPI staining based analysis; assay type: functional
MC-CAR = experiment: Anticancer activity against human MC-CAR cells assessed as cell growth inhibition measured after 72 hrs by DAPI staining based analysis; assay type: functional
RPMI-2650 = experiment: Anticancer activity against human RPMI-2650 cells assessed as cell doubling measured for 72 hrs by DAPI staining based analysis; assay type: functional
SF-539 = experiment: Anticancer activity against human SF-539 cells assessed as cell growth inhibition measured after 72 hrs by DAPI staining based analysis; assay type: functional
[4] = Anticancer activity against human NCI-H322T cells assessed as cell doubling measured for 72 hrs by DAPI staining based analysis; assay type: functional
K562 = experiment: Anticancer activity against human K562 cells assessed as cell doubling measured for 72 hrs by DAPI staining based analysis; assay type: functional
[5] = Anticancer activity against human RDES cells assessed as cell growth inhibition measured after 72 hrs by DAPI staining based analysis; assay type: functional; details: RD-ES
SW480 = experiment: Anticancer activity against human SW480 cells assessed as cell doubling measured for 72 hrs by DAPI staining based analysis; assay type: functional
NCI-H630 = experiment: Anticancer activity against human NCI-H630 cells assessed as cell doubling measured for 72 hrs by DAPI staining based analysis; assay type: functional
JEG-3 = experiment: Anticancer activity against human JEG-3 cells assessed as cell growth inhibition measured after 72 hrs by DAPI staining based analysis; assay type: functional
C-33-A = experiment: Anticancer activity against human C-33-A cells assessed as cell doubling measured for 72 hrs by DAPI staining based analysis; assay type: functional
HT-29 = experiment: Antitumor activity against human HT-29 cells in xenograft model assessed as tumor growth delay at 62.5 mg/kg relative to control; assay type: functional
A 172 = experiment: Anticancer activity against human A-172 cells assessed as cell doubling measured for 72 hrs by DAPI staining based analysis; assay type: functional
YAPC = experiment: Anticancer activity against human YAPC cells assessed as cell doubling measured for 72 hrs by DAPI staining based analysis; assay type: functional
T-24 = experiment: Anticancer activity against human T24 cells assessed as cell growth inhibition measured after 72 hrs by DAPI staining based analysis; assay type: functional
Hep 3B2 = experiment: Anticancer activity against human Hep3B cells assessed as cell growth inhibition measured after 72 hrs by DAPI staining based analysis; assay type: functional
[6] = Antitumor activity against human MV-522 cells in xenograft model assessed as tumor growth delay at 62.5 mg/kg relative to control; assay type: functional
UACC-257 = experiment: Anticancer activity against human UACC-257 cells assessed as cell doubling measured for 72 hrs by DAPI staining based analysis; assay type: functional
SW684 = experiment: Anticancer activity against human SW684 cells assessed as cell doubling measured for 72 hrs by DAPI staining based analysis; assay type: functional
OV-90 = experiment: Anticancer activity against human OV-90 cells assessed as cell doubling measured for 72 hrs by DAPI staining based analysis; assay type: functional
AGS = experiment: Anticancer activity against human AGS cells assessed as cell doubling measured for 72 hrs by DAPI staining based analysis; assay type: functional
D283 Med = experiment: Anticancer activity against human D283 Med cells assessed as cell doubling measured for 72 hrs by DAPI staining based analysis; assay type: functional
Raji = experiment: Anticancer activity against human Raji cells assessed as cell doubling measured for 72 hrs by DAPI staining based analysis; assay type: functional
PC-3 = experiment: Anticancer activity against human PC-3 cells assessed as cell growth inhibition measured after 72 hrs by DAPI staining based analysis; assay type: functional
COLO-320-HSR = experiment: Anticancer activity against human COLO 320HSR cells assessed as cell growth inhibition measured after 72 hrs by DAPI staining based analysis; assay type: functional; how it was run: as §1
SNB-19 = experiment: Anticancer activity against human SNB-19 cells assessed as cell doubling measured for 72 hrs by DAPI staining based analysis; assay type: functional
UMUC3 = experiment: Anticancer activity against human UM-UC-3 cells assessed as cell growth inhibition measured after 72 hrs by DAPI staining based analysis; assay type: functional
G-402 [7] = experiment: Anticancer activity against human G-402 cells assessed as cell growth inhibition measured after 72 hrs by DAPI staining based analysis; assay type: functional
How it was run: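 Cells seeded, DAPI-stained DNA content of fixed cells read by imaging 24 h after seeding (T0), and again after a further 72 h exposure to a range of drug concentrations (T72). T72 values were normalized to T0. Curve fits gave the concentration producing 50% growth inhibition relative to T0 and Ymax (GI50).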

SK-OV-3 = experiment: Anticancer activity against human SK-OV-3 cells assessed as cell doubling measured for 72 hrs by DAPI staining based analysis; assay type: functional
OVCAR-5 = experiment: Anticancer activity against human OVCAR-5 cells assessed as cell doubling measured for 72 hrs by DAPI staining based analysis; assay type: functional
SAOS-2 = experiment: Anticancer activity against human SAOS-2 cells assessed as cell growth inhibition measured after 72 hrs by DAPI staining based analysis; assay type: functional

Sequence of Centromere-associated protein E (Q02224 whole entry, the tested form may be a part): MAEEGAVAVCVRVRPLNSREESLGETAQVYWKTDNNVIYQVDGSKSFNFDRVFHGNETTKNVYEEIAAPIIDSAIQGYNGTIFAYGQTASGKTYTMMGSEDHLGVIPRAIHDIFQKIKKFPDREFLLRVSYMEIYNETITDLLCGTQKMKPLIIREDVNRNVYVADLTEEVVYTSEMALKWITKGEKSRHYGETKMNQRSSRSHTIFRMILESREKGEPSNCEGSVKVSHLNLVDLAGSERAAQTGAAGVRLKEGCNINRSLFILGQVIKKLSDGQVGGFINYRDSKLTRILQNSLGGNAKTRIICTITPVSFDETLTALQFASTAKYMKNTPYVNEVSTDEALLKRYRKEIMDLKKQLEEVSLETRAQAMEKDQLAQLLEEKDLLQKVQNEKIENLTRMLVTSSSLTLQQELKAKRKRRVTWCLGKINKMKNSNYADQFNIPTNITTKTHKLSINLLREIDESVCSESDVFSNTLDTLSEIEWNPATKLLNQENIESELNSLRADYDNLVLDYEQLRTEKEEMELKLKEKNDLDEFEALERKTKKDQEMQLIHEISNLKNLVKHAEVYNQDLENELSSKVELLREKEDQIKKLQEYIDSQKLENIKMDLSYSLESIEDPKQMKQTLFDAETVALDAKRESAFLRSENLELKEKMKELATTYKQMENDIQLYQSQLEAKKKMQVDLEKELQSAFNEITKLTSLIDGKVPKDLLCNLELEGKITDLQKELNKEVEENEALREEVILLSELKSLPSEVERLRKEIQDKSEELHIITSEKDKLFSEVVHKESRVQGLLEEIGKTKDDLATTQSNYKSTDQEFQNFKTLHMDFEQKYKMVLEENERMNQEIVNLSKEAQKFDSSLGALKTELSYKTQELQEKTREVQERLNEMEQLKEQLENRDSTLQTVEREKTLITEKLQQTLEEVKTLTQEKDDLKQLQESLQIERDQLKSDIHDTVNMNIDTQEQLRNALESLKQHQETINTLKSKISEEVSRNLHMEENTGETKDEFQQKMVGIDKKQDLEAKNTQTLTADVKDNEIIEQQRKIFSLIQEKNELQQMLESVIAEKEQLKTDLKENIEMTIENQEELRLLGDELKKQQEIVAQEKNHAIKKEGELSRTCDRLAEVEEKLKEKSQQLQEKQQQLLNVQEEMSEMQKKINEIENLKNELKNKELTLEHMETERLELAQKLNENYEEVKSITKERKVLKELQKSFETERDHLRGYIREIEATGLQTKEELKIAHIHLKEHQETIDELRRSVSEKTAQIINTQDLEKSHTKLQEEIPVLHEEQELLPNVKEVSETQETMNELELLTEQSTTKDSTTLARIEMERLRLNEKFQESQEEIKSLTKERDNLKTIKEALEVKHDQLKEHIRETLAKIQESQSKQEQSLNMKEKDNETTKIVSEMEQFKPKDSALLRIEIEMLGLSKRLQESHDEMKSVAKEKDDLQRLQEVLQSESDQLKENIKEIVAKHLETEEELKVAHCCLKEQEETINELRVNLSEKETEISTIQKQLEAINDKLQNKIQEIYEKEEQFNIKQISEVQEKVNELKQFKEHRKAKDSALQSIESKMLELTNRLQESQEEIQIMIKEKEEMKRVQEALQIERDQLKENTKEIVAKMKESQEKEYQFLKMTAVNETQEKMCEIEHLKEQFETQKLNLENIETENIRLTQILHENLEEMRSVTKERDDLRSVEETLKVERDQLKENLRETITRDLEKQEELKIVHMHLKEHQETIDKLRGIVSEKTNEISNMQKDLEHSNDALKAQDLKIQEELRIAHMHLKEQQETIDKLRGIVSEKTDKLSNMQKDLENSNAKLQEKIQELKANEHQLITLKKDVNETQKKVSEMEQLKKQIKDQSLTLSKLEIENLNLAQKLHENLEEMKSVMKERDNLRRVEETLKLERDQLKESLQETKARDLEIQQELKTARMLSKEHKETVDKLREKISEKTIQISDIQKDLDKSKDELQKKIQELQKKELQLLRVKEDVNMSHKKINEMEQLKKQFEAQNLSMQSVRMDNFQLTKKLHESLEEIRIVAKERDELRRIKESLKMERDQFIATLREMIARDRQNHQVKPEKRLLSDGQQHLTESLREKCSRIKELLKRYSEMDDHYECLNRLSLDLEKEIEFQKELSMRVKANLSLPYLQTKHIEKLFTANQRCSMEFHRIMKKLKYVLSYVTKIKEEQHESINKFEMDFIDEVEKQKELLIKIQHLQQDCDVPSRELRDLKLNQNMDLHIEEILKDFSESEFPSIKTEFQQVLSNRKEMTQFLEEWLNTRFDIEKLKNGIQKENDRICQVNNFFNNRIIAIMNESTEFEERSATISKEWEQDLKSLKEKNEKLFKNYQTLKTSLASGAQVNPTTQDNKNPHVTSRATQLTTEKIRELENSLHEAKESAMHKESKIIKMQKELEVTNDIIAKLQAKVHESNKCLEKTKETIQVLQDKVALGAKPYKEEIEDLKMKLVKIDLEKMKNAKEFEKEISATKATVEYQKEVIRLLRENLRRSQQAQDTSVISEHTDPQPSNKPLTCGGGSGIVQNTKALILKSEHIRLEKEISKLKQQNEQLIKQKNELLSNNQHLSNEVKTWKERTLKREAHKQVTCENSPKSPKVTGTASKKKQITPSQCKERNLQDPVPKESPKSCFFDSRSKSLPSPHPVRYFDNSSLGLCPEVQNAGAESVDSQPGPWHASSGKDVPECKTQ

## CC(C)Oc1ccc(C(=O)N[C@H](CNC(=O)CN(C)C)Cc2ccc(-c3cn4cccc([C@H](C)O)c4n3)cc2)cc1Cl [GSK-923295A]
OVCAR-4
  GI50: 30 nM
SNU-449
  GI50: 236 nM
NCI-H1299
  Activity: 2.78
G-402 [1]
  Activity: 1.76
EFM-19
  Activity: 1.43
[2]
  Ki: 3.2 nM
[3]
  GI50: 42 nM
NCI-H596
  GI50: 5.02 µM
HuP-T4
  Activity: 1.09
SF-295
  Activity: 2.3
MC-CAR
  GI50: 86 nM
RPMI-2650
  Activity: 3
SF-539
  GI50: 28 nM
[4]
  Activity: 2.27
K562
  Activity: 3.52
[5]
  GI50: 63 nM
SW480
  Activity: 2.21
NCI-H630
  Activity: 2.04
JEG-3
  GI50: 25 nM
C-33-A
  Activity: 3.13
HT-29
  Activity: 6%
A 172
  Activity: 1.84
YAPC
  Activity: 2.14
T-24
  GI50: 45 nM
Hep 3B2
  GI50: 164 nM
[6]
  Activity: 50%
UACC-257
  Activity: 1.79
SW684
  Activity: 1.13
OV-90
  Activity: 1.87
AGS
  Activity: 2.95
D283 Med
  Activity: 1.27
Raji
  Activity: 3.26
PC-3
  GI50: 28 nM
COLO-320-HSR
  GI50: 153 nM
SNB-19
  Activity: 2.56
UMUC3
  GI50: 23 nM
G-402 [7]
  GI50: 31 nM
SK-OV-3
  Activity: 1.72
OVCAR-5
  Activity: 2.84
SAOS-2
  GI50: 41 nM

— ChEMBL document CHEMBL5705890, “Antitumor activity of an allosteric inhibitor of centromere-associated protein-E” (Proc Natl Acad Sci U S A, 2010)
